Assay results: ChEMBL document CHEMBL4689842, “EUbOPEN Chemogenomics Library wave 1” (2021)

Test system: Fibroblast
Assay: Multiplex assay against human fibroblast
Assay type: toxicity, cell-based
Summary of the method: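 Cells were classed with CellPathfinder machine-learning gating, first as Hoechst high-intensity objects or normal cells, then (normal cells) as healthy, pyknosed or fragmented nuclei, and finally (pyknosed cells) as mitotic or apoptotic. Staining of live cells at seeding used Hoechst33342, BioTracker Green Microtubule Cytoskeleton Dye, MitoTracker Red and Annexin V Alexa Fluor 680, with imaging on a CQ1 microscope at 37°C and 5% CO2 after compound addition. Tubulin, mitochondrial-mass and membrane-permeability phenotypes are per cents of healthy-nucleus cells.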

[1] = 12 h, 1 µM, compound concentration 1 uM, replicate 1
[2] = 12 h, 1 µM, compound concentration 1 uM, replicate 2
[3] = 12 h, 10 µM, compound concentration 10 uM, replicate 1
[4] = 12 h, 10 µM, compound concentration 10 uM, replicate 2
[5] = 24 h, 1 µM, compound concentration 1 uM, replicate 1
[6] = 24 h, 1 µM, compound concentration 1 uM, replicate 2
[7] = 24 h, 10 µM, compound concentration 10 uM, replicate 1
[8] = 24 h, 10 µM, compound concentration 10 uM, replicate 2
[9] = 48 h, 1 µM, compound concentration 1 uM, replicate 1
[10] = 48 h, 1 µM, compound concentration 1 uM, replicate 2
[11] = 48 h, 10 µM, compound concentration 10 uM, replicate 1
[12] = 48 h, 10 µM, compound concentration 10 uM, replicate 2

## CNC(=O)Nc1ccc(-c2nc(N3CC4CCC(C3)O4)c3cnn(C4CCC5(CC4)OCCO5)c3n2)cc1
[1]
  Population Apoptotic (%): 47%
  Population Fragmented Nuclei (%): 38%
  Population Healthy Nuclei (%): 32%
  Population Hoechst High Intensity Objects (%): 14%
  Population Membrane Permeable-Phenotype (%): 29%
  Population Mitochondria Different-Phenotype (%): 4%
  Population Mitotic Cells (%): 52%
  Population Normal (%): 85%
  Population Pyknosed Nuclei (%): 28%
  Population Tubulin-Different-Phenotype (%): 54%
  Total Cell Count: 85
[2]
  Population Apoptotic (%): 0%
  Population Fragmented Nuclei (%): 28%
  Population Healthy Nuclei (%): 55%
  Population Hoechst High Intensity Objects (%): 10%
  Population Membrane Permeable-Phenotype (%): 5%
  Population Mitochondria Different-Phenotype (%): 13%
  Population Mitotic Cells (%): 100%
  Population Normal (%): 89%
  Population Pyknosed Nuclei (%): 16%
  Population Tubulin-Different-Phenotype (%): 18%
  Total Cell Count: 54
[3]
  Population Apoptotic (%): 50%
  Population Fragmented Nuclei (%): 28%
  Population Healthy Nuclei (%): 29%
  Population Hoechst High Intensity Objects (%): 16%
  Population Membrane Permeable-Phenotype (%): 30%
  Population Mitochondria Different-Phenotype (%): 15%
  Population Mitotic Cells (%): 50%
  Population Normal (%): 83%
  Population Pyknosed Nuclei (%): 41%
  Population Tubulin-Different-Phenotype (%): 96%
  Total Cell Count: 104
[4]
  Population Apoptotic (%): 25%
  Population Fragmented Nuclei (%): 13%
  Population Healthy Nuclei (%): 54%
  Population Hoechst High Intensity Objects (%): 6%
  Population Membrane Permeable-Phenotype (%): 36%
  Population Mitochondria Different-Phenotype (%): 75%
  Population Mitotic Cells (%): 75%
  Population Normal (%): 93%
  Population Pyknosed Nuclei (%): 32%
  Total Cell Count: 107
[5]
  Population Apoptotic (%): 38%
  Population Fragmented Nuclei (%): 30%
  Population Healthy Nuclei (%): 33%
  Population Hoechst High Intensity Objects (%): 20%
  Population Membrane Permeable-Phenotype (%): 25%
  Population Mitochondria Different-Phenotype (%): 10%
  Population Mitotic Cells (%): 61%
  Population Normal (%): 79%
  Population Pyknosed Nuclei (%): 35%
  Population Tubulin-Different-Phenotype (%): 60%
  Total Cell Count: 74
[6]
  Population Apoptotic (%): 25%
  Population Fragmented Nuclei (%): 19%
  Population Healthy Nuclei (%): 64%
  Population Hoechst High Intensity Objects (%): 18%
  Population Membrane Permeable-Phenotype (%): 8%
  Population Mitochondria Different-Phenotype (%): 6%
  Population Mitotic Cells (%): 75%
  Population Normal (%): 81%
  Population Pyknosed Nuclei (%): 16%
  Population Tubulin-Different-Phenotype (%): 23%
  Total Cell Count: 55
[7]
  Population Apoptotic (%): 77%
  Population Fragmented Nuclei (%): 28%
  Population Healthy Nuclei (%): 35%
  Population Hoechst High Intensity Objects (%): 18%
  Population Membrane Permeable-Phenotype (%): 25%
  Population Mitochondria Different-Phenotype (%): 37%
  Population Mitotic Cells (%): 22%
  Population Normal (%): 81%
  Population Pyknosed Nuclei (%): 35%
  Population Tubulin-Different-Phenotype (%): 88%
  Total Cell Count: 93
[8]
  Population Apoptotic (%): 41%
  Population Fragmented Nuclei (%): 8%
  Population Healthy Nuclei (%): 42%
  Population Hoechst High Intensity Objects (%): 6%
  Population Membrane Permeable-Phenotype (%): 44%
  Population Mitochondria Different-Phenotype (%): 84%
  Population Mitotic Cells (%): 58%
  Population Normal (%): 93%
  Population Pyknosed Nuclei (%): 49%
  Population Tubulin-Different-Phenotype (%): 96%
  Total Cell Count: 90
[9]
  Population Apoptotic (%): 33%
  Population Fragmented Nuclei (%): 42%
  Population Healthy Nuclei (%): 37%
  Population Hoechst High Intensity Objects (%): 19%
  Population Membrane Permeable-Phenotype (%): 13%
  Population Mitochondria Different-Phenotype (%): 8%
  Population Mitotic Cells (%): 66%
  Population Normal (%): 80%
  Population Pyknosed Nuclei (%): 19%
  Population Tubulin-Different-Phenotype (%): 43%
  Total Cell Count: 76
[10]
  Population Apoptotic (%): 75%
  Population Fragmented Nuclei (%): 33%
  Population Healthy Nuclei (%): 61%
  Population Hoechst High Intensity Objects (%): 12%
  Population Membrane Permeable-Phenotype (%): 10%
  Population Mitochondria Different-Phenotype (%): 2%
  Population Mitotic Cells (%): 25%
  Population Normal (%): 87%
  Population Pyknosed Nuclei (%): 5%
  Population Tubulin-Different-Phenotype (%): 10%
  Total Cell Count: 88
[11]
  Population Apoptotic (%): 50%
  Population Fragmented Nuclei (%): 42%
  Population Healthy Nuclei (%): 37%
  Population Hoechst High Intensity Objects (%): 19%
  Population Membrane Permeable-Phenotype (%): 19%
  Population Mitochondria Different-Phenotype (%): 61%
  Population Mitotic Cells (%): 50%
  Population Normal (%): 80%
  Population Pyknosed Nuclei (%): 20%
  Population Tubulin-Different-Phenotype (%): 80%
  Total Cell Count: 87
[12]
  Population Apoptotic (%): 33%
  Population Fragmented Nuclei (%): 48%
  Population Healthy Nuclei (%): 49%
  Population Hoechst High Intensity Objects (%): 9%
  Population Membrane Permeable-Phenotype (%): 18%
  Population Mitochondria Different-Phenotype (%): 12%
  Population Mitotic Cells (%): 66%
  Population Normal (%): 90%
  Population Pyknosed Nuclei (%): 2%
  Population Tubulin-Different-Phenotype (%): 92%
  Total Cell Count: 122
